From ChEMBL document CHEMBL1126922, “Synthesis of 2,4-disubstituted thiazoles and selenazoles as potential antitumor and antifilarial agents: 1. Methyl 4-(isothiocyanatomethyl)thiazole-2-carbamates, -selenazole-2- carbamates, and related derivatives” (J Med Chem, 1993) come the findings set out here.

The subject of experiment [1] is L1210. Kind of experiment: Growth rate in leukemia L1210 cells at 100 uM. It counts as functional, Mus musculus. The essentials: (§1)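 L1210 cells were grown in static suspension at 38 °C in Fischer's medium with 10% heat-inactivated horse serum, with test compound present continuously for 3 days. Growth rate is the treated/control slope of semilog cell number versus time, calculated as control doubling time ÷ treated doubling time. If growth slowed during the run, the final rate at day 3 was used.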

In experiment [2] the test system is L1210. Nature of the experiment: Growth rate measured as ratio of population doubling time of control cells to that of treated L1210 cells at 100 uM. It counts as functional, Mus musculus. The method in brief:
as §1

The subject of experiment [3] is L1210. Nature of the experiment: In vitro inhibitory concentration of compound against leukemia L1210 cells; No significant inhibition. It counts as functional, cell-based, Mus musculus. The essentials:
(§2)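 L1210 murine leukemia cells kept in static suspension culture at 38 °C in Fischer's medium with 10% heat-inactivated horse serum. Growth measured over 3 days with the compound present continuously at various concentrations. Growth rate = control doubling time / treated doubling time, using the final rate if growth slowed. IC50 = concentration that cuts growth rate to 50% of control.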

Experiment [4] concerns L1210. Nature of the experiment: In vitro inhibitory concentration of compound against leukemia L1210 cells. It counts as functional, cell-based. As to conditions: Mus musculus; call rule not given here. The method in brief: as §2
Experiment [5] deals with L1210. Kind of experiment: Growth rate measured as ratio of population doubling time of control cells to that of treated L1210 cells at 10 uM.
The test system of experiment [6] is L1210. Kind of experiment: Effect on DNA synthesis in L1210 measured by inhibition of incorporation of [3H]dThd into acid insoluble material after 0 hours expressed as percent of control. It counts as functional, Mus musculus. On the set-up: scale not given: the % may be the effect or the level left. The method in brief: (§3)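 L1210 cells given 100 μM compound together with [methyl-3H]dThd (20 Ci/mmol, 1 μCi/mL) or [5-3H]Urd (28.5 Ci/mmol, 1 μCi/mL). Label pulse lasted 1 h, started either at compound addition (0 h) or 6 h later. 3H in the acid-insoluble fraction was counted by liquid scintillation. Values are % of control, mean of two determinations in separate experiments, with range.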

The subject of experiment [7] is L1210. Nature of the experiment: Effect on DNA synthesis in L1210 measured by inhibition of incorporation of [3H]dThd into acid insoluble material after 6 hours expressed as percent of control. It counts as functional, Mus musculus. On the set-up: scale not given: the % may be the effect or the level left. The method in brief: as §3
Experiment [8] deals with L1210. Nature of the experiment: Effect on RNA synthesis in L1210 measured by inhibition of incorporation of [3H]uridine into acid insoluble material after 6 hours expressed as percent of control. It counts as functional, Mus musculus. On the set-up: scale not given: the % may be the effect or the level left. The method in brief: as §3
Experiment [9] has as its system L1210. Kind of experiment: Effect on protein synthesis in L1210 measured by inhibition of incorporation of [3H]leucine into acid insoluble material after 0 hours expressed as percent of control. On the set-up: scale not given: the % may be the effect or the level left. It counts as functional, Mus musculus. The method in brief:
(§4)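 100 μM compound and L-[3,4,5-3H]leucine (143 Ci/mmol, 1 μCi/mL) were added together to L1210 cells ((1-1.5) × 10^5 cells/mL) for a 1 h pulse, started at 0 h or 6 h after compound. Duplicate samples were chilled in ice-cold Puck's Saline G, washed, and precipitated with BSA plus 8% perchloric acid on ice for 30 min. The pellet was hydrolysed in 1 N NaOH at 37 °C and counted; results are % of control.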

Experiment [10] relates to L1210. Nature of the experiment: Effect on protein synthesis in L1210 measured by inhibition of incorporation of [3H]leucine into acid insoluble material after 6 hours expressed as percent of control. It counts as functional, Mus musculus. On the set-up: scale not given: the % may be the effect or the level left. The essentials:
as §4

Experiment [11] relates to L1210. Nature of the experiment: Effect on RNA synthesis in L1210 measured by inhibition of incorporation of [3H]uridine into acid insoluble material after 0 hours expressed as percent of control. It counts as functional, Mus musculus. On the set-up: scale not given: the % may be the effect or the level left. The essentials:
as §3

SMILES strings stand for the structures.

As for `COC(=O)Nc1nc(CCO)cs1`, the GR control in experiment [1] is on record as 102%.

In the case of `CCOC(=O)Cc1csc(NC(=O)OC)n1`, the GR in [2] is reported as 104%.

Regarding `COC(=O)Nc1nc(CCl)c[se]1`, in experiment [2], the GR stood at 103%.

On to `COC(=O)Nc1nc(CCl)cs1`, for which, in experiment [3], the IC50 entry was “Not Active”. Moreover, the GR in experiment [2] was found to be 96%.

With `COC(=O)Nc1nc(CCN=C=S)cs1`, the half-inhibitory concentration (IC50) in experiment [4] amounted to 26 µM. Moreover, the GR in experiment [2] is on record as 0%.

As for `COC(=O)Nc1nc(CCCl)cs1`, in experiment [2], the GR is recorded as 92%.

As for `COC(=O)Nc1nc(CCI)cs1`, the GR in experiment [5] stood at 92%.

As to `COC(=O)Nc1nc(CN=C=S)cs1`, the IC50 in [4] is 3.2 µM. For the same compound, the Effect in experiment [6] is given as 88%; in experiment [7], 56%; in experiment [8], 67%; in experiment [9], 58%; in experiment [10] it was 48%; in experiment [11], 74%. Also, the GR in experiment [2] was 0%.

`COC(=O)Nc1nc(CN=C=[Se])cs1` had an IC50 in [4] of 7.6 µM. In experiment [2], the GR is 0%.

Consider `COC(=O)Nc1nc(CN=C=S)c[se]1`, for which the IC50 in experiment [4] amounted to 22 µM. Moreover, the GR in experiment [2] is on record as 31%.
